Laboratory results published in ChEMBL document CHEMBL2331392, “Antiviral phenolic compounds from Arundina gramnifolia” (J Nat Prod, 2013).
Values after ≈ are worked out from the molar mass of the structure shown.

Assays:
Tobacco mosaic virus [1] = test: Antiviral activity against TMV strain U1 infected in Nicotiana glutinosa leaves assessed as decrease in number of local leaf lesions incubated with virus for 30 mins prior to inoculation on leaves measured 3 to 4 days post-viral infection by half-leaf method; assay type: functional, organism-based
Method in brief: (§1)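 Half-leaf assay on N. glutinosa. TMV U1 was multiplied in N. tabacum cv. K326, purified, and set to 20 mg/mL by UV absorbance at 260 nm. Compounds were dissolved in DMSO and diluted with water. Virus and compound were mixed for 30 min and applied to the left leaf half; the right half got virus plus matched DMSO. Ningnanmycin served as positive control. Three leaf blades per compound. Inhibition % = (C−T)/C×100 from mean local lesion counts.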

[2] = Cytotoxicity against human C8166 cells assessed as inhibition of cell viability after 3 days by MTT assay; assay type: cell-based
Method in brief: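 C8166 cells tested with the MTT method. Cytotoxicity reported as CC50. Azidothymidine ran alongside as positive control.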

Tobacco mosaic virus [3] = test: Antiviral activity against TMV strain U1 infected in Nicotiana glutinosa leaves assessed as decrease in number of local leaf lesions at 20 uM incubated with virus for 30 mins prior to inoculation on leaves measured 3 to 4 days post-viral infection by half-leaf method; assay type: functional; method in brief: as §1
[4] = Therapeutic index, ratio of CC50 for human C8166 cells to EC50 for HIV-1 3B infected in human C8166 cells; assay type: cell-based; conditions: C8166 cells (CC50) and HIV-1 3B infected C8166 cells (EC50)
Method in brief: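 CC50 came from MTT cytotoxicity on C8166 cells. EC50 came from inhibition of HIV-1 cytopathic effect in C8166 cells. Azidothymidine was the positive control. The index is CC50 divided by EC50.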

Tobacco mosaic virus [5] = test: Antiviral activity against TMV strain U1 infected in compound-pretreated Nicotiana glutinosa leaves assessed as inhibition of viral infection at 20 uM incubated with leaf for 6 hrs prior to viral inoculation; assay type: functional
Method in brief: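 Protection assay with TMV U1 on tobacco leaves. Leaves were pretreated with compound at 20 μM for 6 h before virus inoculation. Compounds were dissolved in DMSO and diluted with water; a DMSO solution served as negative control and ningnanmycin as positive control. Inhibition rates are mean ± SD, n = 3.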

[6] = tested on: Human immunodeficiency virus 1; test: Antiviral activity against HIV-1 3B infected in human C8166 cells assessed as inhibition of syncytia formation after 3 days; assay type: functional, organism-based; conditions: Human immunodeficiency virus 1, 3B, C8166, 72 h

Row | Compound | IC50 (Tobacco mosaic virus [1]) [µM] | CC50 at 72 h [2] [µg/mL] | inhibition at 20 µM (Tobacco mosaic virus [3]) [%] | selectivity ratio [4] | inhibition at 20 µM (Tobacco mosaic virus [5]) [%] | EC50 [6] [µg/mL]
1 | COc1cc(O)cc2c1-c1c(O)ccc(O)c1C2=O | 98.3 | 105 (≈ 408 µM) | 17.4 | 19.3 | 16.7 | 5.47 (≈ 21.2 µM)
2 | COc1cc(O)cc2c1-c1c(O)cc(O)cc1C2=O |  | 86.7 (≈ 336 µM) | 7.9 | 31.8 |  | 2.73 (≈ 10.6 µM)
3 | COc1ccc(/C=C/Cc2ccc(O)c(OC)c2OC)cc1O [CANDENATENIN A] | 70.6 | 145 (≈ 459 µM) | 21.2 | 44.3 | 24 | 3.28 (≈ 10.4 µM)
4 | C/C=C/c1cc(OC)c(OC)cc1C(=O)c1cc(OC)c(OC)c(OC)c1 [GRAMNIPHENOL B] |  | 134 (≈ 361 µM) |  | 106 |  | 1.27 (≈ 3.41 µM)
5 | COc1ccc2c(c1)C=C[C@@H](c1ccc(O)c(C(=O)CCO)c1OC)O2 [GRAMNIPHENOL C] | 20.8 | 145 (≈ 407 µM) | 48.2 | 44.3 | 56.3 | 3.28 (≈ 9.2 µM)
6 | C=C(C)[C@H](O)COc1cc(OC)c2c(c1)C(=O)c1c(O)ccc(O)c1-2 [GRAMNIPHENOL D] | 129 | > 200 | 13.3 | > 137 | 11.4 | 1.46 (≈ 4.26 µM)
7 | C=C(C)[C@H](O)COc1cc(OC)c2c(c1)C(=O)c1cc(O)cc(O)c1-2 [GRAMNIPHENOL E] |  | > 200 | 7.16 | > 127 |  | 1.58 (≈ 4.62 µM)
8 | CC1(C)C=Cc2cc3cc(-c4ccc(O)cc4)oc3cc2O1 [GRAMNIPHENOL F] | 40.8 | 102 (≈ 351 µM) | 35.8 | 19.6 | 33.8 | 5.22 (≈ 17.9 µM)
9 | COc1ccc(-c2cc3cc4c(cc3o2)OC(C)(C)C=C4)cc1 [GRAMNIPHENOL G] | 57.7 | 88.7 (≈ 290 µM) | 32.1 | 13.9 | 36.1 | 6.38 (≈ 20.8 µM)
10 | Oc1cc(O)cc(-c2cc3ccc(O)cc3o2)c1 [MORACIN M] | 128 | 57.4 (≈ 237 µM) | 13.2 | 12.5 | 10.2 | 4.59 (≈ 18.9 µM)
11 | CNCC(=O)N[C@@H](CO)C(=O)N[C@H]1[C@H](O)[C@@H](O)[C@H](n2ccc(N)nc2=O)O[C@@H]1C(N)=O [NINGNANMYCIN] | 42.2 |  | 31.8 |  | 30 | 
12 | Cc1cn([C@H]2C[C@H](N=[N+]=[N-])[C@@H](CO)O2)c(=O)[nH]c1=O [ZIDOVUDINE] |  | > 200 |  | > 5880 |  | 
